Assay results as given in ChEMBL document CHEMBL1212869, “Anti-HIV and antiplasmodial activity of original flavonoid derivatives” (Bioorg Med Chem, 2010).

Tests used:
[1] = tested on: Human immunodeficiency virus 1; assay: Antiviral activity against HIV1 3B infected in human MT4 cells assessed as inhibition of virus-induced cytopathic effect after 4 days by MTT assay; assay type: functional, organism-based; conditions: Human immunodeficiency virus 1, 3B, MT4, 96 h
THP-1 = assay: Cytotoxicity against human THP1 cells using propidium iodide staining after 72 hrs by flow cytometry; assay type: cell-based; conditions: THP-1, 72 h
Plasmodium falciparum = assay: Antiplasmodial activity against chloroquine-resistant Plasmodium falciparum W2 infected in human A+ erythrocytes assessed as inhibition of parasite proliferation after 48 hrs; assay type: functional, organism-based; conditions: W2, 48 h
Method in brief: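 W2 parasites were cultured in RPMI 1640 with 25 mM HEPES, 25 mM NaHCO3 and 10% A+ human serum at 2.5% hematocrit, at 37 °C under 10% O2/6% CO2/84% N2. After 48 h exposure without medium change, cells were stained with hydroethidine (0.05 mg/mL in PBS, 20 min, dark, 37 °C). Parasitaemia was read by flow cytometry. IC50 came from three independent experiments.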

[2] = Cytotoxicity against human MT4 cells after 4 days by MTT assay; assay type: cell-based
Method in brief: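 Uninfected MT-4 cells were run in parallel with the antiviral test under the same conditions: 10⁵ cells/mL, serial compound dilutions from DMSO stocks, 4 days at 37 °C. Viability was read by MTT. CC50 is the concentration that lowers viability of uninfected cells by 50%.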

[3] = tested on: Human immunodeficiency virus 2; assay: Antiviral activity against HIV2 ROD infected in human MT4 cells assessed as inhibition of virus-induced cytopathic effect after 4 days by MTT assay; assay type: functional, organism-based; conditions: Human immunodeficiency virus 2, ISOLATE ROD, MT4, 96 h
[4] = Selectivity index, ratio of IC50 for human THP1 cells to IC50 for chloroquine-resistant Plasmodium falciparum W2; assay type: toxicity, cell-based, THP-1; conditions: read-out: Selectivity Index

SMILES | IC50 [1] [µM] | IC50 (THP-1) [µM] | IC50 (Plasmodium falciparum) [µM] | CC50 at 96 h [2] [µM] | IC50 [3] [µM] | selectivity ratio [4]
COc1ccc(-c2oc3ccc(NC(C)=O)cc3c(=O)c2O)cc1 | 98.7 | 9 | > 9 | 98.7 | 98.7 | –
COc1cccc(-c2cc(=O)c3cc(NC(C)=O)ccc3o2)c1 | > 404 | 10 | > 10 | > 404 | > 404 | –
COc1cccc(-c2oc3ccc(NC(C)=O)cc3c(=O)c2OC)c1 | 369 | 5 | > 5 | 369 | 369 | –
COc1ccccc1-c1oc2ccc(NC(C)=O)cc2c(=O)c1OC | 154 | 108 | 16 | 154 | 154 | 6.7
COc1ccccc1-c1cc(=O)c2cc(NC(C)=O)ccc2o1 | 226 | 50 | > 50 | 226 | 226 | –
COc1cccc2c1C(=O)c1c(O)c3c(c(O)c1C2=O)C[C@@](O)(C(=O)CO)C[C@@H]3O[C@H]1C[C@H](N)[C@H](O)[C@H](C)O1 [DOXORUBICIN] | – | 0.07 | – | – | – | –
CC(=O)Nc1ccc2oc(-c3cccc(C(F)(F)F)c3)c(O)c(=O)c2c1 | 5.7 | 1 | > 1 | 5.7 | 5.7 | –
Nc1ccc2oc(-c3cccc(C(F)(F)F)c3)cc(=O)c2c1 | 138 | 34 | > 34 | 138 | 138 | –
COc1c(-c2ccc(F)cc2)oc2ccc(N)cc2c1=O | 141 | 36 | 33 | 141 | 141 | 1.1
COc1ccc(-c2cc(=O)c3cc(N)ccc3o2)cc1 | 240 | 124 | 35 | 240 | 240 | 3.5
Nc1ccc2oc(-c3ccc(F)cc3)c(O)c(=O)c2c1 | 92.6 | 4 | > 4 | 92.6 | 92.6 | –
COc1ccccc1-c1oc2ccc(N)cc2c(=O)c1O | 222 | 102 | 46 | 222 | 222 | 2.2
COc1cccc(-c2oc3ccc(NC(C)=O)cc3c(=O)c2O)c1 | 33.3 | 50 | 50 | 33.3 | 33.3 | –
CC(=O)Nc1ccc2oc(-c3ccccc3F)cc(=O)c2c1 | 205 | > 125 | 40 | 205 | 205 | > 3.1
CC(=O)Nc1ccc2oc(-c3ccccc3F)c(O)c(=O)c2c1 | 171 | 47 | > 47 | 171 | 171 | –
CC(=O)Nc1ccc(O)c(C(=O)/C=C/c2cccc(F)c2)c1 | 30.1 | 78.6 | 15.7 | 30.1 | 30.1 | 5
CC(=O)Nc1ccc(O)c(C(=O)/C=C/c2ccc(F)cc2)c1 | 41.1 | 68.8 | 16.9 | 41.1 | 41.1 | 4.1
COc1ccccc1-c1oc2ccc(N)cc2c(=O)c1OC | 229 | 116 | 7.7 | 229 | 229 | 15.1
Nc1ccc2oc(-c3ccc(C(F)(F)F)cc3)cc(=O)c2c1 | 273 | 1.9 | > 1.9 | 273 | 273 | –
CC(=O)Nc1ccc(O)c(C(=O)/C=C/c2ccccc2F)c1 | 33.8 | > 125 | 12.3 | 33.8 | 33.8 | > 10.2
Nc1ccc2oc(-c3ccc(F)cc3)cc(=O)c2c1 | 264 | 10 | > 10 | 264 | 264 | –
CC(=O)Nc1ccc2oc(-c3ccccc3)cc(=O)c2c1 | 184 | 97 | > 50 | 184 | 184 | –
CC(=O)Nc1ccc2oc(-c3cccc(F)c3)cc(=O)c2c1 | 240 | > 125 | 50 | 240 | 240 | > 2.5
CC(=O)Nc1ccc2oc(-c3cccc(C(F)(F)F)c3)cc(=O)c2c1 | 10 | 50 | 50 | 10 | 10 | –

SMILES | IC50 [1] [µM] | IC50 (THP-1) [µM] | IC50 (Plasmodium falciparum) [µM] | CC50 at 96 h [2] [µM] | IC50 [3] [µM] | selectivity ratio [4]
COc1c(-c2cccc(C(F)(F)F)c2)oc2ccc(NC(C)=O)cc2c1=O | 201 | 52 | 19 | 201 | 201 | 2.7
COc1c(-c2ccc(C(F)(F)F)cc2)oc2ccc(NC(C)=O)cc2c1=O | 332 | > 125 | 39 | 332 | 332 | > 3.2
COc1c(-c2ccccc2)oc2ccc(N)cc2c1=O | 126 | 74 | 20 | 126 | 126 | 3.7
COc1cccc(-c2oc3ccc(N)cc3c(=O)c2O)c1 | 40.8 | 2 | > 2 | 40.8 | 40.8 | –
CC(=O)Nc1ccc2oc(-c3ccc(C(F)(F)F)cc3)cc(=O)c2c1 | 330 | 10 | > 10 | 330 | 330 | –
COc1ccc(-c2oc3ccc(N)cc3c(=O)c2O)cc1 | 239 | 29 | > 29 | 239 | 239 | –
COc1cccc(-c2cc(=O)c3cc(N)ccc3o2)c1 | 247 | > 125 | 31 | 247 | 247 | > 4
CC(=O)Nc1ccc2oc(-c3cccc(F)c3)c(O)c(=O)c2c1 | 26.5 | 36 | > 36 | 26.5 | 26.5 | –
COc1ccc(-c2oc3ccc(NC(C)=O)cc3c(=O)c2OC)cc1 | 369 | > 50 | 21 | 369 | 369 | > 2.4
Nc1ccc2oc(-c3ccccc3F)c(O)c(=O)c2c1 | 44.5 | 38 | > 38 | 44.5 | 44.5 | –
Nc1ccc2oc(-c3ccccc3F)cc(=O)c2c1 | 284 | 44 | > 44 | 283 | 283 | –
COc1ccccc1/C=C/C(=O)c1cc(NC(C)=O)ccc1O | 37.8 | > 125 | 13.4 | 37.8 | 37.8 | > 9.3
CC(=O)Nc1ccc2oc(-c3ccccc3)c(O)c(=O)c2c1 | 64.7 | 36 | > 36 | 64.7 | 64.7 | –
Nc1ccc2oc(-c3cccc(F)c3)c(O)c(=O)c2c1 | 35.3 | 30 | > 30 | 35.3 | 35.3 | –
CC(=O)Nc1ccc2oc(-c3ccc(C(F)(F)F)cc3)c(O)c(=O)c2c1 | 7.3 | > 50 | > 50 | 7.3 | 7.3 | –
Nc1ccc2oc(-c3cccc(C(F)(F)F)c3)c(O)c(=O)c2c1 | 8.1 | 2 | > 2 | 8.1 | 8.1 | –
CC(=O)Nc1ccc(O)c(C(=O)/C=C/c2cccc(C(F)(F)F)c2)c1 | 32.1 | 8.4 | 11.3 | 32.1 | 32.1 | –
Nc1ccc2oc(-c3ccc(C(F)(F)F)cc3)c(O)c(=O)c2c1 | 3.9 | > 125 | > 50 | 3.9 | 3.9 | –
CC(=O)Nc1ccc2oc(-c3ccc(F)cc3)c(O)c(=O)c2c1 | 34.1 | 26 | > 26 | 34.1 | 34.1 | –
Nc1ccc2oc(-c3ccccc3)c(O)c(=O)c2c1 | 216 | 27 | > 27 | 216 | 216 | –
Nc1ccc2oc(-c3ccccc3)cc(=O)c2c1 [6-AMINOFLAVONE] | 209 | 36 | > 36 | 209 | 209 | –
CC(=O)Nc1ccc2oc(-c3ccc(F)cc3)cc(=O)c2c1 | 203 | 22 | > 22 | 203 | 203 | –
COc1ccc(-c2cc(=O)c3cc(NC(C)=O)ccc3o2)cc1 | 226 | 74 | > 50 | 226 | 226 | –
